An excerpt weighted towards active compounds, which were near 4.8% of everything screened.
UPR XBP1 act: activators of adaptive arm of unfolded protein response (XBP1); activation, % at 20 µM; hit rate 0.33% among 330,000; CHO-XBP1 luciferase reporter, IRE1-XBP1 UPR activation, luminescence; percent of tunicamycin response, DMSO as zero;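 active means versus positive control, 20 µM dose yields 30% or more activation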
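Material: CHO cell line with stable XBP1 luciferase reporter; schedule: 16-18 h cell attachment at 37 °C, then 6 h compound exposure; signal: glow luminescence from Steady-Glo reagent; medium: serum-containing F12 medium, 10% FBS; benchmarks: tunicamycin 10 µg/mL and vehicle-only wells; read-out: percent activation relative to tunicamycin reference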
CSC inhib: blocks cancer stem cells. cancer stem cell-like cells viability, luminescence. inhibition, % at 7.5 µM. hit rate 1.1% among 300,000; in the data active means inhibition above about 75%; inconclusive means no clear call, values can overlap the other calls; tested in HMLE shEcad cells
CHOP UPR activ: activators of apoptotic arm of unfolded protein response (CHOP); hit rate 0.34% among 330,000; activation, % at 10 µM; CHO-CHOP luciferase reporter, UPR activation, luminescence; percent of tunicamycin response over DMSO baseline;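 active means at 10 µM dose, activation of 40% or more, normalized to positive control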
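Assay system: CHO-CHOP cells, stable luciferase reporter of PERK-eIF2a-CHOP signalling / Buffer or medium: F12 plus 10% serum / Compound dosing: one dose, 10 µM in 0.5% DMSO / Times: 6 h compound treatment, 37 °C / Technique: luciferase luminescence / Read-out: % reporter activation, DMSO baseline versus tunicamycin full activation / Benchmarks: tunicamycin and DMSO controls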
Mdm2 MdmX PPI: human Mdm2/MdmX binding inhibition; O15151+Q00987; SaOS-2 split-luciferase Mdm2/MdmX complementation, luminescence; inhibition, % at 8 µM; hit rate 3% among 330,000; AID 485346;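 active means inhibition of at least 50% at 8 µM in the primary screen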
Target sequence (O15151 whole entry, looked up): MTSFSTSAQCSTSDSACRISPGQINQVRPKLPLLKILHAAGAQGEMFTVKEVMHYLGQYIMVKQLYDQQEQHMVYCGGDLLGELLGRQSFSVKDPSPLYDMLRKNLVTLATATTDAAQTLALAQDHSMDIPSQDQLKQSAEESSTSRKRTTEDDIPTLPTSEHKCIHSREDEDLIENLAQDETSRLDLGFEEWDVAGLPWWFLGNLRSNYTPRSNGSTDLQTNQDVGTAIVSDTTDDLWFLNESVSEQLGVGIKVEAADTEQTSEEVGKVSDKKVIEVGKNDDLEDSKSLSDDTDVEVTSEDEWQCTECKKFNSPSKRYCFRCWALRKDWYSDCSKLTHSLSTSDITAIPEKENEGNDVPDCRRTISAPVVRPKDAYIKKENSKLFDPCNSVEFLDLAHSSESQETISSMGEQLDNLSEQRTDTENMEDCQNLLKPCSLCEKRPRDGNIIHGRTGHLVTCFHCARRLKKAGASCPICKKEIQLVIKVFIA
Target sequence (Q00987 whole entry, looked up): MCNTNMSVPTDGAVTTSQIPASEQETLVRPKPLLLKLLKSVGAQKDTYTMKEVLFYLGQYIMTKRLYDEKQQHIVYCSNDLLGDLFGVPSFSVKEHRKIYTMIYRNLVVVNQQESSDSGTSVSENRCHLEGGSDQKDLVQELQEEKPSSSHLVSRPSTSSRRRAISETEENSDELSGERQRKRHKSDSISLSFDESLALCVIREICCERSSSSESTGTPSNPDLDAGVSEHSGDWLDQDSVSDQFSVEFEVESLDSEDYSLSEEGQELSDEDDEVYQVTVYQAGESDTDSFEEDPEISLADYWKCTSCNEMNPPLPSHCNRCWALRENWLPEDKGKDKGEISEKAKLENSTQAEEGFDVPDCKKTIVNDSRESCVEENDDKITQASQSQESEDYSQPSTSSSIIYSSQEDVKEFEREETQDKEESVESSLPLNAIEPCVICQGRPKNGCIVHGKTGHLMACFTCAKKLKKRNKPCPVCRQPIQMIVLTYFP
Beta apoptosis: beta cell apoptosis inhibition | INS-1E cytokine-induced death, ATP luminescence, 48 h; percent of positive-control rescue, neutral wells zero | hit rate 0.8% among 300,000 | protection from apoptosis, % (test concentration not listed);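 active means Every replicate reaches about 75%, or at least half do and their mean reaches it too, limit read from the data; inconclusive means At least half of replicates reach the limit but their mean does not; inactive means Under half of replicates reach the limit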;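 further: higher means more ATP so stronger rescue from cytokine killing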
SKKanGAS inh: blocks kanamycin growth of S. pyogenes SKKanGAS strain. BacTiter-Glo, 6 h. inhibition, % at 7.5 µM. hit rate 1.3% among 300,000. AID 1662;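 active means mean replicate score, as percent of positive control median, at least 50; inconclusive means mean below 50 but one replicate at or above 50; inactive means mean and every replicate below 50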;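 further: strain carries kanamycin resistance gene driven by streptokinase promoter and grows in 40 µg/ml kanamycin; loss of luminescence reflects streptokinase promoter inhibition or plain growth inhibition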
Mdm2-MdmX conf: human Mdm2/MdmX binding inhibition, confirmed. shares compounds with Mdm2 MdmX PPI. luminescent assay. inhibition, % at 8 µM. hit rate 55% among 10,000; in the data active means inhibition above about 40%
FLuc counter: full-length luciferase inhibition in Mdm2/MdmX counter-screen. shares compounds with Mdm2 MdmX PPI. SaOS-2 full-length luciferase counterscreen, luminescence. inhibition, % at 8 µM. hit rate 77% among 6,200. AID 504607;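 active means mean inhibition at 8 µM reaching about 37%, which flags the compound as non-specific, limit read from the data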;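 further: p53-null SaOS-2 cells with luciferase driven by a doxycycline-inducible promoter; compound on cells about two nights before reading with doxycycline added after day one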
Hits are given with their value; n = inactive; u = inconclusive; x = no result given.

SMILES | UPR XBP1 act | CSC inhib | CHOP UPR activ | Mdm2 MdmX PPI | Beta apoptosis | SKKanGAS inh | Mdm2-MdmX conf | FLuc counter
O=c1c2ccccc2cnn1CCOc1ccccc1 | n | n | n | 60 | n | n | 69 | 65
COc1cc2ccccc2cc1C(=O)N(CCN(C)C)c1nc2c(OC)ccc(OC)c2s1 | n | n | n | 61 | n | n | n | 66
CC(C)=CCC/C(C)=C/CC(C)(C)CNCCN1CCNCC1 | n | n | n | 87.7 | n | n | n | x
CC(C)n1c(/C=C/[C@@H](O)C[C@@H](O)CC(=O)O)c(-c2ccc(F)cc2)c2ccccc21 | n | n | n | 59 | n | n | 50 | 108
COc1ccc(CCNC(=O)C2CCC(=O)N(CC3CCCCC3)C2)cc1 (stereo unspecified) | n | x | n | n | x | n | x | x
CCOC(=O)c1ccc(NC(=O)c2nc[nH]c2C(=O)N[C@@H](CC(C)C)C(=O)OC(C)(C)C)cc1 | n | n | n | n | n | n | x | x
CCn1c(=O)c2sccc2n(Cc2cc(C(=O)OC)ccc2OC)c1=O | n | n | n | 51 | n | n | n | x
COc1ccc(N2CCN(CC(=O)Nc3ccccc3C(=O)NCc3ccccc3)CC2)cc1 | n | x | n | n | x | x | x | x
CC(C)c1nc2sc3c(NCc4ccco4)ncnc3c2c2c1COC(C)(C)C2 | n | n | n | 53 | n | n | n | x
COc1ccc(/C=N/NC(=O)c2ccc(CSc3nc(C)cc(C)n3)cc2)cc1O | n | n | n | n | n | n | x | x
CC(C)[C@]1(c2ccc(Cl)cc2)ON(c2ccccc2C(F)(F)F)C1=O | n | n | n | 68.0 | n | x | n | 56.2
Cc1ccc(O)c(CNc2ccccn2)c1 | n | x | n | n | n | n | x | x
CCOC(=O)c1[nH]c2c(c1C)C(=O)CC(c1ccc(OCC)c(OC)c1)C2 (stereo unspecified) | n | n | n | n | n | n | x | x
O=C(CCCc1c[nH]c2ccccc12)NCc1ccccc1C(F)(F)F | n | n | n | n | n | n | x | x
CC(=O)c1[nH]c(C)c(C(=O)N2CCCC(Nc3cccc(F)c3)C2)c1C (stereo unspecified) | n | n | n | n | n | n | x | x
COc1cc(OC)cc(C(=O)Nc2nc(CC(=O)NCc3ccc(F)cc3)cs2)c1 | n | n | n | 69.9 | n | n | 64.6 | 58.5
CCc1cccc(NC(=O)c2cc(S(=O)(=O)N(C)C)ccc2N2CCCC2)c1 | n | n | n | 52 | n | n | 50 | 51
COc1ccc2c(c1)-c1c(sn(-c3ccc(OC)c(OC)c3)c1=S)C(C)(C)N2 | n | n | n | 54.5 | x | n | n | x
CSc1ccc(/C=C(\NC(=O)c2ccco2)C(=O)N2CCCCC2)cc1 | n | n | n | n | n | n | x | x
O=C(Nc1cccc(Cl)c1)Nc1csc([N+](=O)[O-])c1 | n | u | n | 90 | 126 | 51 | 87 | 39
CCOc1cc(/C=C(/C#N)C(=O)Nc2ccc(O)cc2)cc(Br)c1O | n | n | n | 69.7 | n | n | 62.5 | 86.3
O=C(CCS(=O)(=O)c1ccccc1)Nc1ccccn1 | n | x | n | n | n | n | x | x
Cn1ncc2c(O/N=C(\N)c3ccc(C(F)(F)F)cc3)ncnc21 | n | n | n | 98.5 | n | n | 46.0 | n
COc1ccc(/C=C/C(=O)OCC(=O)NCCc2ccccc2)c(OC)c1 | n | n | n | n | n | x | x | x
C#CC(=O)N(c1cccc(OC)c1)C(C(=O)NC1CCCC1)c1cccs1 (stereo unspecified) | n | n | n | 97 | 94 | n | 100 | 52
SMILES | UPR XBP1 act | CSC inhib | CHOP UPR activ | Mdm2 MdmX PPI | Beta apoptosis | SKKanGAS inh | Mdm2-MdmX conf | FLuc counter
Cc1c(C(=O)N2CCCCC2)c(S(=O)(=O)NCc2ccc(Cl)cc2)c(C)n1C | n | n | n | n | n | n | x | x
CN(C)C(=O)CCc1ccc2c3c([nH]c2c1)[C@]1(C)[C@@H](C(=O)N2CCOCC2)C[C@H](CC(=O)NCCC2=CCCCC2)C(=O)N1CC3 | n | x | n | n | x | x | x | x
Cc1ccc(NC(=O)CSCC(=O)N2CCCc3ccccc32)cc1 | n | n | n | n | n | n | x | x
Cc1ccc(NC(=S)N(CCCN2CCCC2)Cc2cccn2Cc2ccc(Cl)cc2)cc1Cl | n | 144 | n | 76 | n | n | n | 58
COc1cc(OC)cc(C(=O)OCC(=O)NC2CCCCCC2)c1 | n | x | n | n | n | x | x | x
Cc1[nH]nc2c1-c1nc3ccccc3nc1C(C)(C)C2 | n | x | n | 50 | n | n | n | x
CC(C)(C)OC(=O)C[C@@H]1C/C=C\C[C@H](CC(=O)N(CCO)Cc2ccccc2)C(=O)N[C@@H](Cc2c[nH]c3ccccc23)COC1=O | n | n | n | n | n | x | x | x
O=C(Nc1ccc(NS(=O)(=O)c2ccc([N+](=O)[O-])cc2)cc1)c1ccco1 | n | n | n | n | n | n | x | x
O=c1c2cc(Br)ccc2nc(-c2cccc(C(F)(F)F)c2)n1O | n | n | n | 55 | n | 111 | 42 | n
CC1(C)C[C@H]2C3=CCC4[C@@]5(C)CC[C@H](O)C(C)(C)C5CC[C@@]4(C)[C@]3(C)[C@@H](O)[C@@H](O)[C@@]2(CO)[C@@H](O)[C@@H]1O (stereo partly specified) | n | n | n | n | n | x | x | x
O=C(/C=C/c1ccc(Cl)c([N+](=O)[O-])c1)Nc1cccc(NC(=O)c2ccco2)c1 | n | u | n | 53 | n | n | n | x
CCOC(=O)N1CCC(N(CCN(C)C)C(=S)Nc2cc(Cl)cc(Cl)c2)CC1 | n | n | n | 67.4 | n | n | 42.1 | 49.6
Cn1c(=O)c2c(nc(SCC(=O)c3cccs3)n2Cc2ccc(F)cc2)n(C)c1=O | n | n | n | n | n | n | x | x
COc1cc(/C=C2\SC(=Nc3ccc(O)cc3)NC2=O)cc(OC)c1OC | n | n | n | 52 | n | n | 65 | n
O=C(N/N=C/c1ccncc1)c1ccc(COc2cccc3cccnc23)cc1 | n | n | n | n | n | n | x | x
CCn1c(C)c(C)c2cc(C(=O)NCCN3CCCCCC3)ccc21 | n | n | n | n | n | n | x | x
CNC(=O)c1ccc(NC(=O)Nc2ccccc2)cc1 | n | n | n | n | n | n | x | x
Cc1nc2c3cc(F)ccc3n(Cc3ccccc3)c2s1 | n | 118 | n | 53 | 100 | n | 55 | 69
O=C(O)c1cccc2c1C(=O)c1ccc(-c3ccc(OC(F)(F)F)cc3)cc1S2(=O)=O | n | n | n | n | n | x | x | x
Cc1cc(C(=O)COC(=O)c2ccccc2Br)c(C)n1CC1CCCO1 (stereo unspecified) | n | n | n | 91 | n | n | 93 | 39
Cn1nnnc1Sc1ncnc2scc(-c3cccc(C(F)(F)F)c3)c12 | n | x | n | 100 | n | x | 99 | 53
COc1ccccc1NC(=O)C1CCCN(c2cnccn2)C1 (stereo unspecified) | n | x | n | n | x | n | x | x

Bioassay records: PubChem, several laboratories
